Bioassay records as filed in PubChem BioAssay.
SENP7 block – SENP7 protease inhibition. AID 434973. recombinant SENP7, Z-RLRGG-aminoluciferin luminescence, 40 min. inhibition, % at 5 µM. 1.5% of 330,000 active;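 active = inhibition above about 50% at the single test dose, limit read from the data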;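 also: plate controls were DMSO with enzyme for no effect and no enzyme buffer wells for full effect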
SENP8 block-1 – blocks the human protease SENP8. Q96LD8. purified SENP8, Z-RLRGG-aminoluciferin cleavage, luminescence. inhibition, % at 10 µM. 1.2% of 330,000 active. AID 2540; in the data active = inhibition above about 50%
Target sequence (Q96LD8 whole entry, looked up): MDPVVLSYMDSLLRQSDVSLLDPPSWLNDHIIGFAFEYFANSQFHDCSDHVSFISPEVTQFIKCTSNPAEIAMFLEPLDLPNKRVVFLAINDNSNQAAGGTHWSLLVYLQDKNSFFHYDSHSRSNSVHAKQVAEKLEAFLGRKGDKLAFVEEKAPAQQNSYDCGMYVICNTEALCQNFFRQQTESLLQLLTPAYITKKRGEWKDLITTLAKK
SENP1 FRET inh – SENP1 (human) catalytic domain inhibition; Q9P0U3; recombinant SENP1 catalytic domain, CyPet-SUMO1-YPet FRET cleavage; inhibition, % at 10 µM; 0.21% of 360,000 active;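 active = inhibition at least 30% at 10 µM, raw YFP signal under a set limit, fluorescence ratio 0.5 to 1.5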;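 also: 0% = enzyme with DMSO and 100% = no enzyme wells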
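Test system: human SENP1 catalytic domain; medium: Tris pH 8 buffer plus EDTA, NaCl, BME, BSA, NP40, catalase; incubation: 50 min reaction at room temperature; technique: FRET, CFP and YFP emission; controls: no-enzyme low control and enzyme-plus-DMSO high control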
SENP8 block-2 – blocks human SENP8 cleavage of Nedd8 substrate | inhibition, % at 20 µM | recombinant SENP8, Nedd8 substrate fluorescence | 0.64% of 360,000 active; in the data active = inhibition mostly above about 40%, no sharp cut-off; inactive = mostly below about 27%
UCH37 DUB inh – blocks the human deubiquitinase UCH37; inhibition, % (test concentration not listed); purified proteasome/UCH37, Ub-AMC cleavage fluorescence; 0.33% of 330,000 active; Q9Y5K5; AID 588478;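 active = mean inhibition over replicate wells above about 20%, limit read from the data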;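 also: 0% = compound-free wells with enzyme and 100% = wells lacking proteasome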
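Material: Human UCH37 enzyme supplied as purified proteasome complex | Schedule: 30 min preincubation with enzyme, 25 min cleavage at room temperature | Detection: AMC fluorescence 355/460 nm | Measure: % inhibition of Ub-AMC cleavage fluorescence | Controls: Wells without proteasome as full block, compound-free enzyme plus substrate as uninhibited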
SENP6 inh – blocks the human protease SENP6; 1.8% of 330,000 active; Recombinant SENP6 catalytic domain, aminoluciferin luminescence; AID 2599; inhibition, % at 10 µM;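 active = inhibition above about 50% at the single tested dose, limit read from the data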;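 also: plate controls were DMSO wells with enzyme for no effect and DMSO wells lacking enzyme for full effect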
Target sequence (Q9GZR1 628-1112 limits assumed): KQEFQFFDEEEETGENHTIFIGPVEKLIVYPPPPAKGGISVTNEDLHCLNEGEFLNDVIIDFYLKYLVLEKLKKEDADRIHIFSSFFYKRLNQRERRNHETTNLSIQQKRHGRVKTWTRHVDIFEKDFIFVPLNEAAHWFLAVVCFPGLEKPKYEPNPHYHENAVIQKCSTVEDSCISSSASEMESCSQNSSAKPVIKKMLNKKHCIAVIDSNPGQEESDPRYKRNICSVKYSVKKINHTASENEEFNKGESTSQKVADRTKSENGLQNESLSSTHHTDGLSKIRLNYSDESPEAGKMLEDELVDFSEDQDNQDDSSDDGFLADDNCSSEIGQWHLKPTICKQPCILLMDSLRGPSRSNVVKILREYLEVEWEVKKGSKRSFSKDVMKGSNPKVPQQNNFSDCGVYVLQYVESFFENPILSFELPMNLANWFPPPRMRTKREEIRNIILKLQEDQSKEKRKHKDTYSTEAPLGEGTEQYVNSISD
SENP8 conf – SENP8 (human) inhibition, single concentration confirmation; shares compounds with SENP8 block-2; purified SENP8, Nedd8-AMC/pro-Nedd8 cleavage fluorescence, 30 min; inhibition, % at 25 µM; 15% of 1,400 active; AID 624319; in the data active = inhibition mostly above about 39%, no sharp cut-off; inactive = mostly below about 34%
* = called active by the depositor; · = no result shown. Only some compounds are listed: those with a hit (about 2.6% of all), similar ones and a draw of the others.

SMILES | SENP7 block | SENP8 block-1 | SENP1 FRET inh | SENP8 block-2 | UCH37 DUB inh | SENP6 inh | SENP8 conf
O=C(CNC(=O)c1ccccc1F)N/N=C/c1cccs1 | -5.0 | -10.7 | -0.4 | 42.0* | · | -28.1 | 11.0
CC(=NNC(=O)c1cc(C)[nH]n1)c1cccs1 | · | · | · | · | 7.1 | · | ·
CCOC(=O)C(/C=C(\C#N)C(=O)OCC)=C(/N)N1CCN(c2ccc(Cl)cc2)CC1 | 6.6 | -3.3 | -4.1 | 46.5* | 7.2 | -6.6 | 23.2
CN(C)c1ccc(C=NNC(=O)CN(c2ccccc2Cl)S(C)(=O)=O)cc1Br | · | · | · | · | 8.3 | · | ·
CCCCN1C(=O)/C(=C/C=C2\SCCN2C)SC1=S | -2.0 | -6.5 | 21.5 | 35.7 | 8.5 | 10.0 | ·
COc1cc(C(c2c(C)[nH][nH]c2=O)c2c(C)[nH][nH]c2=O)ccc1OS(=O)(=O)c1ccccc1 | 1.2 | -1.1 | 2.3 | 41.8* | 4.8 | -4.2 | 12.9
O=C(Cc1ccccc1)NCc1cccnc1 | 2.3 | -7.6 | 1.9 | 17.7 | 3.6 | -12.4 | ·
N#CCc1ccc(NC(=O)c2ccc(CN3CCc4ccccc4C3)cc2)cc1 | 3.9 | 3.9 | 0.9 | 59.1* | 3.1 | 13.2 | 11.5
Cc1cc2ccccc2nc1-c1ccccc1F | · | · | -0.1 | -0.2 | · | · | ·
CCC(C)Nc1nc(N)c([N+](=O)[O-])c(Nc2cc(OC)ccc2OC)n1 (stereo not drawn) | 9.3 | 10.9 | 1.1 | 45.2* | 5.7 | 2.8 | 31.0
Cc1cc(C)n(-c2nncn2N=Cc2ccccc2F)n1 | · | · | · | · | 5.0 | · | ·
Cc1csc(=NC(=O)c2ccccc2)n1C | 19.8 | -7.6 | -0.2 | -39.1 | 2.4 | 28.0 | ·
Cc1ccc(C=NNC(=O)c2cccnc2)o1 | · | · | · | · | 6.6 | · | ·
Cc1cccc(C(=O)Nc2cccc(C(=O)NN=Cc3cccc(C)n3)c2)c1 | · | · | · | · | 0.8 | · | ·
O=C(NCc1ccc2c(c1)OCO2)c1ccc(CN2CCc3ccccc3C2)cc1 | 5.1 | -0.2 | -0.4 | 42.2* | -1.3 | -16.8 | 12.7
COc1ccc(C=C2CCc3ccccc3C2=O)cc1 | · | · | -11.9 | -13.0 | · | · | ·
COc1ccc(NC(=S)NC(NC(=O)c2cccc(C)c2)C(Cl)(Cl)Cl)c([N+](=O)[O-])c1 (stereo not drawn) | 0.5 | -3.7 | 3.4 | 42.2* | 2.9 | -12.1 | 8.2
COc1ccc(OC)c(S(=O)(=O)N(C)CC(=O)N2CCc3ccccc3C2)c1 | 11.1 | 1.4 | 0.6 | 58.3* | 3.9 | 31.2 | 70.8*
COc1cc(Nc2ccc(C)cc2)c([N+](=O)[O-])nc1[N+](=O)[O-] | 9.3 | 7.3 | 2.7 | 31.9 | 9.8 | -12.7 | ·
Oc1ccc(C=NNc2nccnc2Cl)c(O)c1 | · | · | · | · | 6.1 | · | ·
O=C(NN=Cc1c(Cl)cccc1Cl)c1n[nH]c2c1CCCC2 | · | · | · | · | 2.8 | · | ·
COc1ccc(NCc2nnc(SCC(=O)Nc3ccccc3)n2C)cc1 | 1.9 | -7.5 | -0.2 | 43.0* | 0.5 | 2.9 | 17.3
O=C(CC(c1ccccc1)c1ccccc1)NCc1cccnc1 | 0.5 | 1.5 | 2.0 | 40.6* | 4.0 | -0.8 | 13.2
CC(C)[C@H](NC(=O)N1c2ccccc2NC(=O)[C@@H]1C(C)C)C(=O)N[C@H](Cc1ccccc1)C(=O)O | -9.4 | 0.6 | 3.7 | 40.0* | 0.3 | -0.4 | -0.1
c1coc(-c2nc3ccccc3s2)c1 | · | · | -5.4 | -210.5 | -5.6 | · | ·
SMILES | SENP7 block | SENP8 block-1 | SENP1 FRET inh | SENP8 block-2 | UCH37 DUB inh | SENP6 inh | SENP8 conf
COc1cc(/C=C2\SC(=O)N(Cc3ccc(F)cc3)C2=O)cc([N+](=O)[O-])c1O | -4.3 | 7.2 | 10.5 | 40.5* | 19.7 | 7.3 | 20.7
COCC(=O)N1CCN(c2ccc([N+](=O)[O-])cc2)CC1 | 4.2 | -4.0 | 3.9 | 42.0* | 12.5 | -3.3 | 25.9
O=C(O)CCCNc1cc(N2CCC3(CC2)OCCO3)c2noc3c2c1C(=O)c1ccccc1-3 | 10.4 | 17.2 | · | · | · | -9.1 | ·
Cc1c(Cl)c(C(=O)NNC(=S)NCc2ccco2)nn1C | -6.8 | -10.5 | 3.5 | 40.0* | 1.9 | -12.2 | 14.0
CN(C)N=Cc1ccc(OC(=O)c2cccc([N+](=O)[O-])c2)cc1 | · | · | · | · | 0.8 | · | ·
CCCn1nc([N+](=O)[O-])c(C(C#N)c2nc3ccccc3o2)c(Cl)c1=O (stereo not drawn) | -6.2 | 6.5 | 1.5 | 42.7* | 14.6 | 7.5 | 31.9
Nc1nc2ccccc2cc1-c1cccs1 | -5.2 | -12.7 | 0.0 | -280.0 | -331.8 | -12.2 | ·
O=C(Cn1c(=O)n(CCC(=O)N2CCc3ccccc3C2)c(=O)c2ccccc21)NCC1CCCO1 (stereo not drawn) | · | · | -3.9 | 62.5* | 0.1 | · | 16.3
Cc1ccc(NN=C2COC(C)(C)CC2=O)cc1 | · | · | · | · | 13.1 | · | ·
O=C1Nc2ccccc2Nc2ccccc21 | 7.2 | -6.7 | 0.6 | 21.0 | 3.8 | 14.8 | ·
C[C@H](CCC(=O)O)[C@H]1CC[C@H]2[C@@H]3CC[C@@H]4C[C@H](O)CC[C@]4(C)[C@H]3CC[C@]12C | -6.9 | 3.9 | 1.7 | 63.8* | 4.7 | 4.5 | 13.1
C=CCc1ccc(OC(=O)c2ccccc2)c(OC)c1 | -4.3 | -15.9 | 0.7 | 48.0* | 2.6 | -8.9 | 12.3
CCC(=O)NC(c1ccco1)c1cc(Br)c2cccnc2c1O (stereo not drawn) | · | · | -7.0 | 10.4 | · | · | ·
C[n+]1ccc(/C=C/c2ccccc2O)c2ccccc21 | 6.6 | 4.4 | -10.8 | 9.6 | 7.1 | 9.1 | ·
O=C(CCC1CCCC1)N1CCN(C(=O)c2cccnc2)CC1 | -5.2 | -11.7 | 2.2 | 40.9* | 5.7 | -4.4 | 10.5
COc1ccc(C(=O)c2sc(Nc3ccccc3)c(C(=O)Nc3ccc(OC)c(OC)c3)c2N)cc1 | 1.5 | -3.3 | -18.4 | 50.0* | 2.5 | 2.1 | 10.8
Cc1[nH][nH]c(=O)c1C(c1c(C)[nH][nH]c1=O)c1cn(Cc2ccccc2Cl)c2ccccc12 | · | · | -0.2 | 79.1* | 16.7 | · | 73.3*
CCC(=NNc1cccc(C)c1)c1cnnc(SC)n1 | · | · | · | · | 2.8 | · | ·
Cc1cc(NC(=O)c2ccc([N+](=O)[O-])o2)ccc1NC(=O)c1ccco1 | · | · | 1.4 | 23.2 | 6.2 | · | ·
Cc1cc(C)c(NC(=O)c2ccc(CN3CCc4ccccc4C3)cc2)c(C)c1 | 7.6 | -3.3 | -2.0 | 45.0* | -2.0 | 11.5 | 19.3
CC(C)N(C(=O)CSc1nn2c(=O)c(C(C)(C)C)nnc2s1)c1ccccc1 | 0.2 | 0.2 | 1.2 | 40.2* | 3.1 | -12.7 | 10.2
C=C(C(=O)O)C1CCC2(C)CCCC(C)(O)C2C1 (stereo not drawn) | -6.3 | -3.1 | 4.2 | 47.9* | 4.4 | -7.7 | -0.2
